Test results taken from ChEMBL document CHEMBL1148321, “New series of morpholine and 1,4-oxazepane derivatives as dopamine D4 receptor ligands: synthesis and 3D-QSAR model” (J Med Chem, 2004).
Calls of active or inactive are those of the source. The rule behind the calls is not given here.

The molecules below were run against T1, D(4) dopamine receptor (Homo sapiens, UniProt P21917) (assay: In vitro ability of compound to inhibit binding of [3H]spiperone to human Dopamine receptor D4).
T1 sequence (P21917 whole entry): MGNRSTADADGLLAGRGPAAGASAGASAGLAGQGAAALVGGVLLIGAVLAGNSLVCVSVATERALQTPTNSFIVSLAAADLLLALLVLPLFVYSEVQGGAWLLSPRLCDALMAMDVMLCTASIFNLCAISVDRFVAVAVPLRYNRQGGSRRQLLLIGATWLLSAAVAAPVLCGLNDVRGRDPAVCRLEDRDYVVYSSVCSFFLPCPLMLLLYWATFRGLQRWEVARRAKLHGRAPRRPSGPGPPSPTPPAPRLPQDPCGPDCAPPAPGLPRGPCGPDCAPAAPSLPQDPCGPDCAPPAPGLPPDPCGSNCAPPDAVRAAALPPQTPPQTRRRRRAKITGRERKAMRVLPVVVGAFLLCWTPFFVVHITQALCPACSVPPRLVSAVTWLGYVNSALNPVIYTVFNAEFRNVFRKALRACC
Molecule CCOc1ccccc1OCC1CN(Cc2ccc([N+](=O)[O-])cc2)CCO1 (stereo unspecified) has a Ki of 35 nM.
For Cc1ncccc1OCC1CN(Cc2ccc(Cl)cc2)CCCO1 (stereo unspecified), the Ki was 83 nM.
For COc1cccc(OCC2CN(Cc3ccc(Cl)cc3)CCO2)c1OC (stereo unspecified), the Ki was 1000 nM.
Work on CCOc1cc(I)ccc1OCC1CN(Cc2ccc(Cl)cc2)CCO1 (stereo unspecified) yielded a Ki of 24 nM.
CCOc1ccccc1OCC1CN(Cc2ccc(Cl)cc2)CCO1 (stereo unspecified) was tested, and the Ki was 13 nM.
CCOc1ccccc1OCC1CN(Cc2ccc(F)cc2)CCO1 (stereo unspecified) was tested, and the Ki was 180 nM.
With COc1ccc(Cl)cc1OCC1CN(Cc2ccccc2)CCO1 (stereo unspecified) the Ki was 70 nM.
In the case of COc1ccccc1/C=C/C1CN(Cc2ccc(Cl)cc2)CCO1 (stereo unspecified), the Ki is reported as 200 nM.
CC(=O)c1ccc(Cl)cc1OCC1CN(Cc2ccc(Cl)cc2)CCCO1 (stereo unspecified) gave a Ki of 5.5 nM.
Work on Oc1cc(Cl)ccc1NCC1CN(Cc2ccc(Cl)cc2)CCO1 (stereo unspecified) yielded a Ki of 5.4 nM.
With CCCc1ccccc1OCC1CN(Cc2ccc(Cl)cc2)CCO1 (stereo unspecified) the Ki was 32 nM.
Work on COc1ccc([N+](=O)[O-])cc1OCC1CN(Cc2ccc(Cl)cc2)CCO1 (stereo unspecified) yielded a Ki of 23 nM.
Clc1ccc(CN2CCOC(COc3ccc(Cl)c4cccnc34)C2)cc1 (stereo unspecified) showed a Ki of 40 nM.
COc1cc(Cl)ccc1OCC1CN(Cc2ccc(Br)cc2)CCCO1 (stereo unspecified) showed a Ki of 2 nM.
Molecule CCOc1ccc(Cl)cc1OCC1CN(Cc2ccc(Cl)cc2)CCO1 (stereo unspecified) has a Ki of 2.9 nM.
With CCOc1ccc(Cl)cc1OCC1CN(Cc2ccc(Cl)cc2)CCCO1 (stereo unspecified) the Ki was 9.3 nM.
In the case of COc1cc(I)ccc1OCC1CN(Cc2ccccc2)CCO1 (stereo unspecified), the Ki is reported as 430 nM.
With COc1ccccc1OCC1CN(Cc2ccc(Cl)cc2)CCO1 (stereo unspecified) the Ki was 32 nM.
CC(C)Oc1ccccc1OCC1CN(Cc2ccc(Cl)cc2)CCO1 (stereo unspecified) was tested, and the Ki was 46 nM.
COc1ccccc1OCC1CN(Cc2ccc(Cl)c(Cl)c2)CCO1 (stereo unspecified) showed a Ki of 32 nM.
CCOc1ccccc1OCC1CN(Cc2ccc(Cl)cc2)CCCO1 (stereo unspecified) was tested, and the Ki was 4.9 nM.
COc1ccc(Cl)cc1NCC1CN(Cc2ccc(Cl)cc2)CCO1 (stereo unspecified) gave a Ki of 4.5 nM.
CCOc1cc(Cl)ccc1OCC1CN(Cc2ccc(Cl)cc2)CCO1 (stereo unspecified) was tested, and the Ki was 13 nM.
For COc1ccc(N)cc1OCC1CN(Cc2ccc(Cl)cc2)CCO1 (stereo unspecified), the Ki was 100 nM.
COc1ccc(F)cc1OCC1CN(Cc2ccc(Cl)cc2)CCO1 (stereo unspecified) gave a Ki of 30 nM.
For COCCOc1ccccc1OCC1CN(Cc2ccc(Cl)cc2)CCO1 (stereo unspecified), the Ki was 52 nM.
Molecule COc1ccc([N+](=O)[O-])cc1OCC1CN(Cc2ccc(Cl)cc2)CCCO1 (stereo unspecified) has a Ki of 400 nM.
Molecule COc1cc(Cl)ccc1OC[C@H]1CN(Cc2ccc(Cl)cc2)CCO1 has a Ki of 1600 nM.
For COc1ccccc1OCC1CN(Cc2ccc(C(F)(F)F)cc2)CCO1 (stereo unspecified), the Ki was 61 nM.
Molecule COc1ccccc1SCC1CN(Cc2ccc(Cl)cc2)CCO1 (stereo unspecified) has a Ki of 61 nM.
For COc1cc(C(=O)NC2CC2)c(Cl)cc1OCC1CN(Cc2ccc(Cl)cc2)CCO1 (stereo unspecified), the Ki was 150 nM.
Work on CCOc1ccccc1OCC1CN(Cc2ccc(Cl)cc2Cl)CCO1 (stereo unspecified) yielded a Ki of 290 nM.
COc1cc(Cl)ccc1OCC1CN(Cc2ccc(Cl)cc2)CCO1 (racemic) gave a Ki of 4.4 nM.
CCOc1cc(C#N)ccc1OCC1CN(Cc2ccc(Cl)cc2)CCO1 (stereo unspecified) was tested, and the Ki was 40 nM.
Work on COc1ccc(C(F)(F)F)cc1OCC1CN(Cc2ccc(Cl)cc2)CCO1 (stereo unspecified) yielded a Ki of 250 nM.
COc1ccccc1OCC1CN(Cc2cccc(Cl)c2)CCO1 (stereo unspecified) was tested, and the Ki was 650 nM.
For CCOc1cc(Cl)ccc1OCC1CN(Cc2ccc(Cl)cc2)CCCO1 (stereo unspecified), the Ki was 7 nM.
With COc1cc(Cl)ccc1OC[C@@H]1CN(Cc2ccc(Cl)cc2)CCO1 the Ki was 2.8 nM.
Molecule COc1ccccc1CCC1CN(Cc2ccc(Cl)cc2)CCO1 (stereo unspecified) has a Ki of 29 nM.

These molecules were tested against D(2) dopamine receptor (Homo sapiens) (UniProt P14416) (assay: Compound was tested for its affinity towards human Dopamine receptor D2 at 10 uM; No affinity was observed).
Sequence of D(2) dopamine receptor (Homo sapiens) (P14416 whole entry): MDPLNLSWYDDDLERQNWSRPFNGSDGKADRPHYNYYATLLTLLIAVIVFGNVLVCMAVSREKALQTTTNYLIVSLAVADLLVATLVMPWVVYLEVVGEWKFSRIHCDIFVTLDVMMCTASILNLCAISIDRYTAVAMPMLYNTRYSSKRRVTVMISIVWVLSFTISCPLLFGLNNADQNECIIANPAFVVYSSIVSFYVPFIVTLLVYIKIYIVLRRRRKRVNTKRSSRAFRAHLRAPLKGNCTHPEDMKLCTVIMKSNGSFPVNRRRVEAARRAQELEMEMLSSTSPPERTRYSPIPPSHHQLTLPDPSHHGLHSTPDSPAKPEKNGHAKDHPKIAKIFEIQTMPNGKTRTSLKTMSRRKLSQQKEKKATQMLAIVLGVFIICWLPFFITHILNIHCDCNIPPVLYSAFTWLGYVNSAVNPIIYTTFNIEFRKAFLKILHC
For CCOc1ccccc1OCC1CN(Cc2ccc([N+](=O)[O-])cc2)CCO1 (stereo unspecified), the Activity was “inactive”.
For Cc1ncccc1OCC1CN(Cc2ccc(Cl)cc2)CCCO1 (stereo unspecified), the Activity was “inactive”.
In the case of COc1cccc(OCC2CN(Cc3ccc(Cl)cc3)CCO2)c1OC (stereo unspecified), the Activity is reported as “inactive”.
In the case of CCOc1cc(I)ccc1OCC1CN(Cc2ccc(Cl)cc2)CCO1 (stereo unspecified), the Activity is reported as “inactive”.
With CCOc1ccccc1OCC1CN(Cc2ccc(Cl)cc2)CCO1 (stereo unspecified) the Activity was “inactive”.
CCOc1ccccc1OCC1CN(Cc2ccc(F)cc2)CCO1 (stereo unspecified) was tested, and the Activity was “inactive”.
For COc1ccc(Cl)cc1OCC1CN(Cc2ccccc2)CCO1 (stereo unspecified), the Activity was “inactive”.
For COc1ccccc1/C=C/C1CN(Cc2ccc(Cl)cc2)CCO1 (stereo unspecified), the Activity was “inactive”.
With CC(=O)c1ccc(Cl)cc1OCC1CN(Cc2ccc(Cl)cc2)CCCO1 (stereo unspecified) the Activity was “inactive”.
In the case of Oc1cc(Cl)ccc1NCC1CN(Cc2ccc(Cl)cc2)CCO1 (stereo unspecified), the Activity is reported as “inactive”.
With CCCc1ccccc1OCC1CN(Cc2ccc(Cl)cc2)CCO1 (stereo unspecified) the Activity was “inactive”.
COc1ccc([N+](=O)[O-])cc1OCC1CN(Cc2ccc(Cl)cc2)CCO1 (stereo unspecified) was tested, and the Activity was “inactive”.
In the case of Clc1ccc(CN2CCOC(COc3ccc(Cl)c4cccnc34)C2)cc1 (stereo unspecified), the Activity is reported as “inactive”.
COc1cc(Cl)ccc1OCC1CN(Cc2ccc(Br)cc2)CCCO1 (stereo unspecified) was tested, and the Activity was “inactive”.
For CCOc1ccc(Cl)cc1OCC1CN(Cc2ccc(Cl)cc2)CCO1 (stereo unspecified), the Activity was “inactive”.
COc1cc(Cl)cc(OCC2CN(Cc3ccccc3)CCO2)c1 (stereo unspecified) was tested, and the Activity was “inactive”.
With CCOc1ccc(Cl)cc1OCC1CN(Cc2ccc(Cl)cc2)CCCO1 (stereo unspecified) the Activity was “inactive”.
With COc1ccccc1OCC1CN(Cc2ccccc2)CCO1 (stereo unspecified) the Activity was “inactive”.
COc1cc(I)ccc1OCC1CN(Cc2ccccc2)CCO1 (stereo unspecified) was tested, and the Activity was “inactive”.
In the case of COc1ccccc1OCC1CN(Cc2ccc(Cl)cc2)CCO1 (stereo unspecified), the Activity is reported as “inactive”.
CC(C)Oc1ccccc1OCC1CN(Cc2ccc(Cl)cc2)CCO1 (stereo unspecified) was tested, and the Activity was “inactive”.
With COc1ccccc1OCC1CN(Cc2ccc(Cl)c(Cl)c2)CCO1 (stereo unspecified) the Activity was “inactive”.
In the case of CCOc1ccccc1OCC1CN(Cc2ccc(Cl)cc2)CCCO1 (stereo unspecified), the Activity is reported as “inactive”.
For COc1ccc(Cl)cc1NCC1CN(Cc2ccc(Cl)cc2)CCO1 (stereo unspecified), the Activity was “inactive”.
CCOc1cc(Cl)ccc1OCC1CN(Cc2ccc(Cl)cc2)CCO1 (stereo unspecified) was tested, and the Activity was “inactive”.
In the case of COc1ccc(N)cc1OCC1CN(Cc2ccc(Cl)cc2)CCO1 (stereo unspecified), the Activity is reported as “inactive”.
For COc1ccc(F)cc1OCC1CN(Cc2ccc(Cl)cc2)CCO1 (stereo unspecified), the Activity was “inactive”.
In the case of COCCOc1ccccc1OCC1CN(Cc2ccc(Cl)cc2)CCO1 (stereo unspecified), the Activity is reported as “inactive”.
For COc1ccc([N+](=O)[O-])cc1OCC1CN(Cc2ccc(Cl)cc2)CCCO1 (stereo unspecified), the Activity was “inactive”.
COc1cc(Cl)ccc1OC[C@H]1CN(Cc2ccc(Cl)cc2)CCO1 was tested, and the Activity was “inactive”.
In the case of COc1ccccc1OCC1CN(Cc2ccc(C(F)(F)F)cc2)CCO1 (stereo unspecified), the Activity is reported as “inactive”.
COc1ccccc1SCC1CN(Cc2ccc(Cl)cc2)CCO1 (stereo unspecified) was tested, and the Activity was “inactive”.
With COc1cc(C(=O)NC2CC2)c(Cl)cc1OCC1CN(Cc2ccc(Cl)cc2)CCO1 (stereo unspecified) the Activity was “inactive”.
For CCOc1ccccc1OCC1CN(Cc2ccc(Cl)cc2Cl)CCO1 (stereo unspecified), the Activity was “inactive”.
COc1cc(Cl)ccc1OCC1CN(Cc2ccc(Cl)cc2)CCO1 (racemic) was tested, and the Activity was “inactive”.
With CCOc1cc(C#N)ccc1OCC1CN(Cc2ccc(Cl)cc2)CCO1 (stereo unspecified) the Activity was “inactive”.
For COc1ccc(C(F)(F)F)cc1OCC1CN(Cc2ccc(Cl)cc2)CCO1 (stereo unspecified), the Activity was “inactive”.
COc1ccccc1OCC1CN(Cc2cccc(Cl)c2)CCO1 (stereo unspecified) was tested, and the Activity was “inactive”.
CCOc1cc(Cl)ccc1OCC1CN(Cc2ccc(Cl)cc2)CCCO1 (stereo unspecified) was tested, and the Activity was “inactive”.
In the case of COc1cc(Cl)ccc1OC[C@@H]1CN(Cc2ccc(Cl)cc2)CCO1, the Activity is reported as “inactive”.
For COc1ccccc1CCC1CN(Cc2ccc(Cl)cc2)CCO1 (stereo unspecified), the Activity was “inactive”.

The molecules below were run against T1, D(4) dopamine receptor (assay: In vitro ability to inhibit binding of [3H]spiperone to human recombinant Dopamine receptor D4.2 expressed on CHO cells).
Format: cell-based
Procedure, shortened: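 Frozen membranes from CHO cells transfected with human D4.2, stored at -80 C, were thawed and diluted in 50 mM Tris-HCl pH 7.4 with 120 mM NaCl, 5 mM KCl, 5 mM MgCl2 and 1 mM EDTA. They were incubated with [3H]spiperone (0.5 nM final) for 60 min at 25 C, with haloperidol defining nonspecific binding. Samples were filtered on PEI-presoaked GF/C filters, washed with cold Tris/NaCl, and counted by scintillation.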
COc1ccccc1OCC1CN(Cc2ccccc2)CCO1 (stereo unspecified) showed a Ki of 850 nM.
